Publication PMC10786304 (Proceedings of the National Academy of Sciences of the …, 2024)
≈ marks a conversion by molar mass, not a printed value.

How the values were obtained:
[1] = tested on: M. abscessus ATCC 19977 ∆2780c (∆tetV); experiment: MIC, isogenic deletion mutant ∆tetV; format: cell-based, Mycobacterium abscessus; conditions: for WT/∆2780c ratio: WT MIC divided by ∆tetV MIC
[2] = tested on: M. abscessus ATCC 19977 ∆3508c ∆2780c; experiment: MIC, double deletion mutant ∆whiB7 ∆tetV; format: cell-based, Mycobacterium abscessus; conditions: ∆tetV MIC divided by ∆whiB7 ∆tetV MIC
[3] = tested on: 2593-resistant spontaneous Mab mutants (Mab ATCC 19977); experiment: Selection and MIC testing of 2593-resistant spontaneous Mab mutants; format: cell-based, Mycobacterium abscessus; conditions: cross-resistance test
M. abscessus ATCC 19977 = experiment: microbe, parasite or virus in culture; format: cell-based, Mycobacterium abscessus; conditions: Mycobacteroides abscessus, ATCC19977, 120 h, read-out: MIC M. abs
[4] = tested on: purified M. smegmatis ATCC 19420 ribosomes; experiment: Mycobacterial cell-free translation inhibition assay; format: biochemical, Mycobacterium smegmatis; conditions: read-out: IC50 M. smg ribo
[5] = tested on: M. abscessus ATCC 19977 ∆3508c (∆whiB7); experiment: MIC, isogenic deletion mutant ∆whiB7; format: cell-based, Mycobacterium abscessus; conditions: versus wild type
Mab ATCC 19977 = experiment: Whole-cell accumulation assay; format: cell-based, Mycobacterium abscessus; conditions: 100 µM compound, 30 min; mean ± SD
How it was run: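 Mab grown in MHB2 + 0.05% tyloxapol (37 °C, shaking) to OD600 0.5–0.6 was washed in PBS with 0.05% Tween-80 and 5% glucose. The concentrated suspension was incubated with 100 µM compound (1% DMSO) for 30 min at 37 °C, then washed three times; an aliquot was taken for CFU. Pellets were lysed and filtered supernatant quantified by LC-MS/MS. A = C×V/CFU, normalized to 10^10 CFU. Biological triplicate, mean and SD; ANOVA with Dunnett versus SPC.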

[6] = tested on: M. abscessus ATCC 19977 ∆2780c (∆tetV); conditions: ref [7], [17]; cited from earlier work

SMILES	WT/∆2780c ratio [1]	∆2780c/∆3508c ∆2780c ratio [2]	susceptibility of 2593-resistant mutants [3]	MIC (M. abscessus ATCC 19977)	IC50 [4]	increase in susceptibility against the ΔwhiB7 strain [5]	increase in susceptibility in the ΔtetV strain ([1]; versus wild type)	whole-cell accumulation (Mab ATCC 19977)	increase in SPC susceptibility of Mab Δ2780c deletion mutants [6]
NCC[C@H](O)C(=O)N[C@@H]1C[C@H](N)[C@@H](O[C@H]2O[C@H](CN)[C@@H](O)[C@H](O)[C@H]2O)[C@H](O)[C@H]1O[C@H]1O[C@H](CO)[C@@H](O)[C@H](N)[C@H]1O [AMK, amikacin]	1	8	remained susceptible						
CN[C@@H]1[C@H](O)[C@H](NC)[C@H]2O[C@@]3(O)C(=O)C[C@@H](C)O[C@H]3O[C@@H]2[C@H]1O [SPC, spectinomycin]	64	1		256 mg/L (≈ 770 µM)	0.8 ± 0.21 µM	eightfold	64 fold	38.2 ± 9.0 nM/10^10 CFU	> 100 fold
